Only some compounds are listed: those with a hit (about 3.7% of all), similar ones and a draw of the others.
EP2 mod: EP2 receptor (human) modulation. P43116. EP2-expressing cells, cAMP HTRF FRET, PGE2 co-stimulation. induction, % at 25 µM. 260,000 compounds, 0.83% hits. AID 940;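 active = compounds whose cAMP rise, as percent of the full-agonist control response, exceeds 60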;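 also: rat C6 glioma line stably carrying human EP2 under a CMV promoter; the protocol text gives 20 µM as final concentration; 100% = response of wells given 1 µM PGE2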
Target sequence (P43116 whole entry, looked up): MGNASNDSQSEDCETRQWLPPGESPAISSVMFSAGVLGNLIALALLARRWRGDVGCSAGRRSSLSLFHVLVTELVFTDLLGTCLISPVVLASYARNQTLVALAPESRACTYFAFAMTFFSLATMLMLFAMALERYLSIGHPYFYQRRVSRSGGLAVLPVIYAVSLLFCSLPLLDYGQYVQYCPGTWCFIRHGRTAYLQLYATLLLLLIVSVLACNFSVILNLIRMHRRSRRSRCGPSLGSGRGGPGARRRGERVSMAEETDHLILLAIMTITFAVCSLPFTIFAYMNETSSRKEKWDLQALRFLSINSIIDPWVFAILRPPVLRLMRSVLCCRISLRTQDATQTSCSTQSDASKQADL
PGE2 EP2 inh: blocks the human prostaglandin E2 receptor EP2; P43116; C6 glioma cells expressing human EP2, cAMP TR-FRET; cells stimulated with saturating PGE2; inhibition, % at 25 µM; 260,000 compounds, 0.52% hits;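 active = percent inhibition above 40 after rounding to a whole number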;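 also: rat C6 glioma host cells with rolipram phosphodiesterase inhibitor present; the protocol text gives 20 µM as final concentration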
OX1R antag-1: blocks the human orexin 1 receptor; CHO/OX1R cells, Fluo-8 calcium fluorescence, orexin A; 330,000 compounds, 0.43% hits; O43613; inhibition, % at 5 µM;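 active = inhibition above its plate's threshold, mean inhibition of all tested compounds on the plate plus 3 SD, cut at about 37% in these data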;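 also: 0% = orexin A challenge wells and 100% = SB-334867-A antagonist wells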
CHO parental Ca: counter-screen for OX1R antagonists: effect in parental CHO cells; parental CHO-K1, ATP-induced calcium, Fluo-8 fluorescence; AID 463079; 330,000 compounds, 0.63% hits; inhibition, % at 5.6 µM;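 active = inhibition above that plate's mean sample inhibition plus 3 SD, cut at about 26% in these data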;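 also: 0% = ATP-challenged DMSO wells and 100% = DMSO wells without ATP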
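Test system: parental CHO cells; detection: calcium-sensitive Fluo-8 fluorescence; evaluation: percent inhibition of calcium signal; also added: ATP as calcium-mobilizing challenge; repeats: one well per compound; control set: ATP-challenged DMSO wells low, unchallenged DMSO wells high; compound: single nominal dose of 5.6 µM per compound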
OX1R antag-2: antagonists of human orexin 1 receptor (OX1R). 330,000 compounds, 1.8% hits. O43613. OX1R-expressing cells, FRET antagonist read-out. inhibition, % at 6.6 µM; in the data active = inhibition mostly above about 38%, no sharp cut-off; inactive = mostly below about 40%;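 also: 0% = agonist challenge alone and 100% = reference antagonist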
GPR7 antag: antagonists of human GPR7 (neuropeptides B/W receptor 1); GPR7-expressing cells, fluorescence antagonist assay; inhibition, % at 4.4 µM; 290,000 compounds, 1.1% hits; in the data active = inhibition above about 16%, passing the limit was not always enough;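 also: cells stimulated with the agonist NPW; 0% = agonist with vehicle and 100% = vehicle without agonist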
Target sequence (P48145 whole entry, looked up): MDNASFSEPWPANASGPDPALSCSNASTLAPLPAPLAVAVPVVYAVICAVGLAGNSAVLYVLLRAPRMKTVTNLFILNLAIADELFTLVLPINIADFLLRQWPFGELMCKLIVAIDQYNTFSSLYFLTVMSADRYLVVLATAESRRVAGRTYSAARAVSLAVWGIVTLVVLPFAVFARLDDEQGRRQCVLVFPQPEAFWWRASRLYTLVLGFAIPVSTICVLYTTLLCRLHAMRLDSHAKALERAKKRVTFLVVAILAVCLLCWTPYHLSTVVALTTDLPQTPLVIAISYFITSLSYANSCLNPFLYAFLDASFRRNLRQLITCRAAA
Numbers without * were called inactive; . = not tested or not shown; ! = repeats disagree.

SMILES | EP2 mod | PGE2 EP2 inh | OX1R antag-1 | CHO parental Ca | OX1R antag-2 | GPR7 antag
CCC(CC)c1nnc(NC(=O)c2cc([N+](=O)[O-])ccc2N2CCCCC2)s1 | 45.1 | 5.2 | -17.6 | -12.5 | 1.7 | -5.5
CC(C)NC[C@H](O)c1ccc(O)c(O)c1 | 76.0*! | 11.3 | -1.9 | -6.3 | 15.7 | .
O=S(=O)(O)c1cc(O)c2c(O)c(N=Nc3cccc4ccccc34)c(S(=O)(=O)O)cc2c1 | -14.0 | 56.6* | . | . | . | .
COCc1cc(C)nc(OCC(=O)N/N=C/c2ccc(O)cc2O)c1C#N | 3.8 | 2.8 | 0.8 | -3.4 | 13.2 | 7.9
N#CC(Cc1ccccc1)(Cc1ccccc1)C(=O)NN | . | . | 11.6 | -5.9 | 9.4 | -14.6
CCCC(c1nnnn1Cc1ccco1)N(Cc1ccccc1)Cc1cc2cc(C)c(C)cc2[nH]c1=O (centres undefined) | 24.7 | 9.0 | . | . | . | .
COc1ccc(CCNC(=O)Cc2ccc(OCc3ccccc3)c(OC)c2[N+](=O)[O-])cc1OCc1ccccc1 | -5.8 | . | 35.3 | 45.6* | 24.7 | 2.5
CCCCN(c1nc2ccccc2nc1Cl)S(=O)(=O)c1ccc(C)cc1 | . | . | 1.5 | 53.9* | 14.7 | -11.3
O=C(N/N=C/c1ccc([N+](=O)[O-])s1)c1ccncc1 | 10.0 | 12.0 | -3.5 | -3.9 | 72.1* | 3.1
CCOC(=O)c1cnc2c(C(=O)OC)cccc2c1NCCN1CCOCC1 | 8.9 | 8.1 | 1.5 | -1.6 | 19.7 | -3.1
CN(C)C(=O)N1CCN(S(=O)(=O)c2ccccc2)CC1 | 2.9 | 11.7 | . | . | . | .
Cc1ccc(/C=C/C(=O)NCc2cccs2)c(C)c1 | -35.4 | 5.6 | -21.4 | 3.9 | 30.1 | -9.8
O=C(O)CN1C(=O)CC(c2ccccc2)CC1=O | . | . | 4.5 | -0.9 | 15.3 | 0.5
COc1ccc2c(c1)nc(SCC(=O)C(C)(C)C)n2C | -2.1 | 4.0 | -11.5 | -9.4 | 35.2 | 14.3
CCc1ccccc1NC(=S)N(Cc1ccco1)Cc1cc2cc(C)ccc2[nH]c1=O | 87.3* | 8.9 | . | . | . | .
O=C(Nc1ccc(Cl)c(Cl)c1)O/N=C/c1ccncc1 | -42.9 | 13.5 | 27.3 | 31.0* | 44.5 | 8.6
O=C(C[n+]1cc2ccccc2c2ccccc21)c1ccccc1 | -0.7 | 1.2 | -1.0 | -13.4 | 56.3* | 2.8
CN(CC(=O)Nc1cccc(S(=O)(=O)N2CCCC2)c1)CC(=O)Nc1ccc(Cl)c(C(F)(F)F)c1 | . | . | -2.9 | 53.6* | 13.8 | .
COc1cc(/C=N\Nc2nc3ccccc3[nH]2)cc(OC)c1OC | -75.4 | 17.0 | -17.5 | -19.5 | 31.4 | -1.3
CC(=O)N1CCc2cc(N=NC3=C(O)CC(C)(C)CC3=O)ccc21 | -6.2 | 6.0 | -5.0 | 2.7 | 56.1* | -7.0
O=C1C2=C(Nc3cc([N+](=O)[O-])ccc3N2)O[C@@H]1c1c[nH]c2ccc(COc3ccccc3)cc12 | 9.1 | 59.9* | . | . | . | .
CCN(Cc1ccccc1)C(c1ccccn1)c1nnnn1C1CCCCC1 (centres undefined) | 63.8*! | 10.6 | -25.1 | -25.6 | 22.2 | -2.7
CCCCCCNC(=O)c1cccc(-c2ccc(C)c3ccccc23)n1 | 31.4 | 4.7 | -64.3 | -36.5 | 17.5 | -12.8
CCOc1ccc(OCc2ccc(C(=O)NC(C)C)o2)cc1 | . | . | . | . | . | -24.6
COC(=O)C(C)(C)ONC(=O)Nc1ccc([N+](=O)[O-])cc1 | 8.4 | 1.5 | -10.0 | 9.2 | 29.4 | -5.6
SMILES | EP2 mod | PGE2 EP2 inh | OX1R antag-1 | CHO parental Ca | OX1R antag-2 | GPR7 antag
CCN(CC)c1ccc(C=C2C(=O)OC(c3ccccc3)OC2=O)cc1 (centres undefined) | -40.5 | 13.1 | -9.0 | 4.0 | 6.9 | -17.6
Cc1ccc(/C=N/n2nnnc2N)cc1 | . | . | -8.6 | -14.1 | 13.1 | .
O=C(COn1nnc2ccc(S(=O)(=O)N3CCOCC3)cc21)NCCc1ccccc1 | . | . | -12.0 | -14.5 | 9.3 | .
O=C(Nc1ccc2[nH]c(=O)[nH]c2c1)Nc1ccc(F)cc1F | -35.8 | 1.2 | 5.3 | -0.5 | 10.4 | -14.3
CCc1ccc2[nH]c(=O)c(C(c3nnnn3C(C)(C)C)N(Cc3ccco3)CC3CCCO3)cc2c1 (centres undefined) | 66.0* | 10.2 | . | . | . | .
Cc1cccn2c(=O)c3cc(C#N)c(=N)n(CCN4CCOCC4)c3nc12 | -7.8 | . | . | . | . | -11.9
Cc1ccnc(N2CCC(C(=O)Nc3nnc(C)s3)CC2)n1 | -9.5 | 4.4 | -7.2 | -1.1 | 14.8 | 0.1
C=C(C)Cn1c(N(C)C)nc2c1c(=O)n(C)c(=O)n2C | -7.7 | 5.4 | . | . | . | .
COC(=O)c1c(NC(=O)CN2CCOCC2)sc2c1CCC(C)C2 (centres undefined) | 61.4* | 5.3 | -20.2 | -16.9 | 13.8 | -10.4
Cn1c(C(=O)NCCC2=CCCCC2)cc2c(=O)n3ccccc3nc21 | 63.2* | 12.1 | -3.3 | -6.9 | 10.3 | -12.1
CN(C)c1nc(OCCOC(=O)c2ccccc2)nc(N(C)C)n1 | 17.3 | 5.7 | -27.4 | -15.3 | 18.2 | -4.8
COc1ccc2nc(CC(C)(C)CC(=O)O)c[n+]([O-])c2c1 | 31.4 | 9.3 | -17.6 | -7.9 | 68.9* | -13.4
O=C(CSc1ccc(C(F)(F)F)cc1[N+](=O)[O-])Nc1ccccc1 | 2.6 | 7.8 | 16.6 | 58.7* | 7.2 | 0.3
CC(C)OC(=O)c1c(-c2ccc(C(C)C)cc2)csc1NC(=O)C1CCCO1 (centres undefined) | 63.0* | 13.3 | -13.5 | -8.7 | 9.7 | 2.3
N#CCCN(Cc1ccccc1)C(=S)NC(=O)c1ccccc1 | 0.7 | 4.3 | -15.2 | -15.6 | 7.1 | -3.9
COc1cc(/C=N/NC(=O)C(=O)/C=C2\NC3(CCCC3)Cc3ccccc32)ccc1O | 2.9 | 2.3 | 1.8 | -18.5 | 61.0* | -5.1
CN(C)S(=O)(=O)c1ccc2c(c1)C(=O)c1cc(S(=O)(=O)N(C)C)ccc1CC2 | . | . | -6.0 | -9.2 | 3.7 | .
Cc1nn(CCCC(=O)Nc2c(F)cc(F)cc2Br)c(C)c1[N+](=O)[O-] | -2.8 | 8.5 | -20.9 | -1.5 | 6.2 | -2.0
CCNC(=O)CON=C1c2ccccc2-c2ccccc21 | 9.6 | 10.3 | -14.3 | -8.6 | 60.2 | -9.0
CCOCCCNC(=O)C1CCCN(S(=O)(=O)c2cccc3nsnc23)C1 (centres undefined) | . | . | -25.9 | -12.2 | 38.1 | -15.0
COc1ccc(OC)c(NC(=O)CN(Cc2ccc(F)cc2)C2CCCCC2)c1 | . | . | -0.9 | 44.7* | 46.2 | 4.0
Cc1ccc(S(=O)(=O)Nc2cccc(C(=O)NCC(c3ccc(F)cc3)N3CCOCC3)c2)cc1 (centres undefined) | . | . | 14.6 | -16.9 | 35.6* | .
Fc1cccc(Oc2nc3ccccc3n3cccc23)c1 | 61.5* | 14.2 | -2.2 | -31.1 | 55.9 | -9.2
O=C(c1ccc(S(=O)(=O)Nc2ccccc2)cc1)N1CCCC1 | . | . | -15.9 | -8.0 | 11.0 | .
O=C(Oc1c(Br)cc([N+](=O)[O-])cc1Br)c1cccnc1 | 29.9 | 17.1 | -15.1 | -1.1 | 52.7* | -6.0
CCN(CC1COc2ccccc2O1)C(=O)c1ccc(Cl)c(S(=O)(=O)N2CC(C)OC(C)C2)c1 (centres undefined) | . | . | -10.6 | -15.3 | 49.8* | .
Cc1sc2nc(C3CC3)n(C3CCN(C(=O)C(C)(C)C)CC3)c(=O)c2c1C | 7.6 | . | . | . | . | .
